Legend:
[1] = biological target: Sodium-dependent serotonin transporter (Homo sapiens, UniProt P31645); experiment: Displacement of [3H]-citalopram from human SERT expressed in HEK293 cell membrane; format: cell membranes
In short: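 Competition binding on membranes of HEK-293 cells stably expressing SERT cDNA. [3H]citalopram fixed at 1 nM final, with a range of drug concentrations. Buffer Tris.HCl 50 mM, pH 7.4, NaCl 100 mM. Incubation 2 h at 0–4 °C, started by adding membranes. Rapid filtration through PEI-soaked GF/B filters, then scintillation counting. Nonspecific binding defined with 10 μM fluoxetine. IC50 reported as mean ± SEM of ≥3 experiments, each in triplicate.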

[2] = biological target: Sodium-dependent dopamine transporter (Homo sapiens, UniProt Q01959); experiment: Displacement of [3H]WIN-35428 from human DAT expressed in transfected cell membrane; format: cell membranes
Sequence of Sodium-dependent dopamine transporter (Q01959 whole entry): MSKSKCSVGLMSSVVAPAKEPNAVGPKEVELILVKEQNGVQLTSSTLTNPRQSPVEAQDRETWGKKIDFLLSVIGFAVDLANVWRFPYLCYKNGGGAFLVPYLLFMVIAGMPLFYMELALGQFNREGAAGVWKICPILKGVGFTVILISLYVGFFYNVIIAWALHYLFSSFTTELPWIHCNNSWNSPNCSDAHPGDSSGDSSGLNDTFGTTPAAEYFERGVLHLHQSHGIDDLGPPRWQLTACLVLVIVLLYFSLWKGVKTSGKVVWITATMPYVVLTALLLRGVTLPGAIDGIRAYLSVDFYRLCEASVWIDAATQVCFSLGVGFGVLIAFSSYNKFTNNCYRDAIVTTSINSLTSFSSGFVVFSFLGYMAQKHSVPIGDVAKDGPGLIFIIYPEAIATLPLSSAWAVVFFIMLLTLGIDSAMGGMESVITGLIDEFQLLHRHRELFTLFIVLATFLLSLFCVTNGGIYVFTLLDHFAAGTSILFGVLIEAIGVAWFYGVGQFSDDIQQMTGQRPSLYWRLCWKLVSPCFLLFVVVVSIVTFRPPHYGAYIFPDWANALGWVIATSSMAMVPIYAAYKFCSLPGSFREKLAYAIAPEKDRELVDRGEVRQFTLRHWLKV
In short: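 Membranes from transfected cells stably expressing hDAT, labelled with [3H]WIN35,428 at 4 nM final, with serial drug dilutions made from DMSO stocks. Buffer Tris.HCl 50 mM, pH 7.4, NaCl 100 mM. Incubated 1 h at 22 °C. Filtered over 0.1% PEI-presoaked GF/B filters and counted. Nonspecific binding defined with 100 μM (-)-cocaine. IC50 reported as mean ± SEM of ≥3 experiments, each in triplicate.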

Sequence of Sodium-dependent serotonin transporter (P31645 whole entry): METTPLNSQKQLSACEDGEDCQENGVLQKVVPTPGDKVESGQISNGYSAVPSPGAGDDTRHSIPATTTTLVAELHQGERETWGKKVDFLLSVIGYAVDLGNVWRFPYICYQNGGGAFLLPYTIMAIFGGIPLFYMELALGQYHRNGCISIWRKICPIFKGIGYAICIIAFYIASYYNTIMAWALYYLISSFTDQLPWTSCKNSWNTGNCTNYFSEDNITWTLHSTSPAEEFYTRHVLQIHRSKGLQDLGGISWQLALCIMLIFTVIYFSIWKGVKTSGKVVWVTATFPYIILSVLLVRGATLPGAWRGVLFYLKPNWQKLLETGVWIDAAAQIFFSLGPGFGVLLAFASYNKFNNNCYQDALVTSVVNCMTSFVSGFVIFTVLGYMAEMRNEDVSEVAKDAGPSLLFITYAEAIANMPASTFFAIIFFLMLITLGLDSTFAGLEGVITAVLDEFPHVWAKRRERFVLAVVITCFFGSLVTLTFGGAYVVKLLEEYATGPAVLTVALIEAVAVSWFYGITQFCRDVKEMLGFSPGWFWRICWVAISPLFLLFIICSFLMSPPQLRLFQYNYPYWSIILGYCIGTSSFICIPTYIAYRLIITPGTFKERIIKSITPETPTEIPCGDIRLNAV

| SMILES | IC50 [1] | IC50 [2] |
| --- | --- | --- |
| COC(=O)[C@@H]1C2CCC(C[C@@H]1c1ccc(Cl)c(Cl)c1)S2 (stereo not given in full) | 3 nM | 2 nM |
| CCCCCCC(=O)OC[C@H]1[C@@H](c2ccc(Cl)c(Cl)c2)CC2CC[C@H]1N2C | 53 nM | 8 nM |
| CN1C2CCC1[C@@H](COC(=O)CCC(=O)OC[C@@H]1C3CCC(C[C@@H]1c1ccc(Cl)c(Cl)c1)N3C)[C@@H](c1ccc(Cl)c(Cl)c1)C2 | 106 nM | 12 nM |
| CN1C2CCC1[C@@H](COC(=O)CCCCC(=O)OC[C@@H]1C3CCC(C[C@@H]1c1ccc(Cl)c(Cl)c1)N3C)[C@@H](c1ccc(Cl)c(Cl)c1)C2 | 56 nM | 28 nM |
| CN1C2CC[C@@H]1[C@@H](COC(=O)CCC(=O)OC[C@@H]1C3CCC(C[C@@H]1c1ccc(Cl)c(Cl)c1)S3)[C@@H](c1ccc(Cl)c(Cl)c1)C2 | 593 nM | 55 nM |
| CN1C2CCC1[C@@H](COC(=O)CCCCCCCCC(=O)OC[C@@H]1C3CCC(C[C@@H]1c1ccc(Cl)c(Cl)c1)N3C)[C@@H](c1ccc(Cl)c(Cl)c1)C2 | 17 nM | 31 nM |
| O=C(CCC(=O)OC[C@@H]1C2CCC(C[C@@H]1c1ccc(Cl)c(Cl)c1)S2)OC[C@@H]1C2CCC(C[C@@H]1c1ccc(Cl)c(Cl)c1)S2 | 2200 nM | 1540 nM |
| COC(=O)[C@@H]1C2CCC(C[C@@H]1c1ccc(Cl)c(Cl)c1)O2 (stereo not given in full) | 4.7 nM | 3.3 nM |
| CN1C2CCC1[C@@H](COC(=O)CCCCCCC(=O)OC[C@@H]1C3CCC(C[C@@H]1c1ccc(Cl)c(Cl)c1)N3C)[C@@H](c1ccc(Cl)c(Cl)c1)C2 | 31 nM | 11 nM |
| CN1C2CC[C@@H]1[C@@H](COC(=O)CCC(=O)OC[C@H]1[C@@H](c3ccc(Cl)c(Cl)c3)CC3CC[C@H]1O3)[C@@H](c1ccc(Cl)c(Cl)c1)C2 | 405 nM | 67 nM |
| CN1C2CCC1[C@@H](COC(=O)CCCCCCCCCCC(=O)OC[C@@H]1C3CCC(C[C@@H]1c1ccc(Cl)c(Cl)c1)N3C)[C@@H](c1ccc(Cl)c(Cl)c1)C2 | 140 nM | 115 nM |
| O=C(CCC(=O)OC[C@@H]1C2CCC(C[C@@H]1c1ccc(Cl)c(Cl)c1)S2)OC[C@@H]1C2CCC(C[C@@H]1c1ccc(Cl)c(Cl)c1)O2 (stereo not given in full) | 992 nM | 2960 nM |
| COC(=O)[C@@H]1C2CCC(C[C@@H]1c1ccc(Cl)c(Cl)c1)N2C (stereo not given in full) | 2.5 nM |  |

— ChEMBL document CHEMBL1143239, “The synthesis of bivalent 2beta-carbomethoxy-3beta-(3,4-dichlorophenyl)-8-heterobicyclo[3.2.1]octanes as probes for proximal binding sites on the dopamine and serotonin transporters” (Bioorg Med Chem, 2008)
